According to ChEMBL document CHEMBL4152256, “Structure-activity relationship of new antimalarial 1-aryl-3-susbtituted propanol derivatives: Synthesis, preliminary toxicity profiling, parasite life cycle stage studies, target exploration, and targeted delivery” (Eur J Med Chem, 2018):

Legend:
[1] = Selectivity index, ratio of CC50 for human HepG2A16 cells by MTT assay to IC50 for multidrug-resistant Plasmodium falciparum FCR-3; type: toxicity; conditions: HepG2A16 cells, read-out: Ratio CC50/IC50
In short: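 HepG2-A16 human hepatoma cells were tested by MTT viability assay to give CC50. Blood-stage activity was measured against the multidrug-resistant P. falciparum FCR-3 strain by [3H]-hypoxanthine incorporation to give IC50. SI = CC50 HepG2 / FCR-3 IC50.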

[2] = Solubility of the compound in DSPC:cholesterol:DSPE-PEG2000-Mal:DOPE-Rho lipid mixture at 250 uM; type: physicochemical
In short: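 Compound added at 250 µM drug to the initial liposome lipid mixture (10 mM total lipid); precipitation and UV-visible absorbance above 300 nm assessed after encapsulation, removal of unencapsulated material and extraction with 1% w/v SDS in RPMI-A.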

[3] = Cytotoxicity against human HepG2A16 cells by MTT assay; type: cell-based; conditions: HepG2A16 cells
In short: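 MTT viability assay on HepG2-A16 cells, giving CC50 values.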

Plasmodium falciparum [4] = test: Antiplasmodial activity against chloroquine-sensitive Plasmodium falciparum 3D7 by [3H]-hypoxanthine incorporation assay; type: functional, organism-based; conditions: Plasmodium falciparum, 3D7
In short: (§1)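 Blood-stage P. falciparum 3D7 and FCR-3 were tested by a modified [3H]-hypoxanthine incorporation assay. Chloroquine was the reference in all runs.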

Plasmodium falciparum [5] = test: Antiplasmodial activity against multidrug-resistant Plasmodium falciparum FCR-3 by [3H]-hypoxanthine incorporation assay; type: functional, organism-based, FCR-3/Gambia; conditions: Plasmodium falciparum, FCR-3/Gambia; in short: as §1

| SMILES | selectivity ratio [1] | solubility [2] | CC50 [3] [nM] | IC50 (Plasmodium falciparum [4]) [nM] | IC50 (Plasmodium falciparum [5]) [nM] |
| --- | --- | --- | --- | --- | --- |
| OC(CCN1CCN(C(c2ccccc2)c2ccccc2)CC1)c1ccc2c(c1)OCO2 (stereo not given) | 25 | Insoluble | 36100 | 1660 | 1440 |
| COC(=O)c1ccc(C(O)CCN2CCN(C(c3ccccc3)c3ccccc3)CC2)cc1 (stereo not given) | 58 | Insoluble | 84000 | 1690 | 1460 |
